# Assay results from PubChem BioAssay AID504383 (The Scripps Research Institute Molecular Screening Center, 2011).
# The campaign covered roughly 2,500 compounds. About 1,200 (48%) were called active. So high a share suggests a set chosen from earlier hits. Some of the results follow. A number with no mark means an inactive call.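 How the source made its calls: active means mean activation above the low control average plus 3 SD, as set in the primary screen (cut at about 12% in these data); inactive means the rest.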
# Target: Troponin I, cardiac muscle (Homo sapiens) + Troponin T, cardiac muscle (Homo sapiens) + Troponin C, slow skeletal and cardiac muscles (Homo sapiens) (UniProt P19429+P45379+P63316)
# Assay: cardiac RTF calcium sensitivity activators, confirmation, biochemical, IANBD-TnC fluorescence, triplicate (AID 504383);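 further: 0% = DMSO at 0.472 mM calcium and 100% = DMSO at 2.9 mM calcium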
# Details: IANBD-labeled cardiac RTF, Ca2+ sensitivity fluorescence; at 7.2 µM; stronger effect = higher value; scaled from EC20 to saturating calcium; tested at EC20 calcium, 0.472 mM
# Summary of the method: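 Test system: labelled regulated thin filament protein complex. Dosing: single nominal compound dose of 7.2 µM. Benchmarks: EC20 and EC100 calcium wells. Read-out basis: fluorescence gain scaled between EC20 and EC100 calcium controls. Probe or stimulus: submaximal calcium at 0.472 mM (EC20). Technique: fluorescence. Times: 15 min compound exposure, 25 °C.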
row,Structure (SMILES),activation
1,CCn1c(O)c(/C=N/NC(=O)c2ccncc2)c(=O)n(CC)c1=S,10.1%
2,CN(C)c1ccc(C2C=C(c3ccc(Cl)cc3OC(F)F)Nc3ncnn32)cc1 (stereo unspecified),80% (active)
3,N#Cc1cccc(NC(=S)Nc2ccccc2)c1,6.24%
4,O=C(Nc1cnn(Cc2c(Cl)cccc2Cl)c1)C(c1ccccc1)c1ccccc1,4.3%
5,CCOC(=O)c1cccc(NC(=O)CSc2nc(N)cc(N)n2)c1,2.77%
6,CN(N=Nc1nc[nH]c1C(=O)NN)C1CCCCC1,12.9% (active)
7,C=CCN1C(=O)[C@@H]2Cc3c([nH]c4ccccc34)C(c3ccc(O)cc3)N2C1=S (stereo partly specified),4.94%
8,CCOc1ccccc1N1CCN(CC(=O)c2c(N)n(C)c(=O)n(C)c2=O)CC1,14.9% (active)
9,OCCN(CCO)c1nc(N2CCCCC2)c2nc(N(CCO)CCO)nc(N3CCCCC3)c2n1,7.69%
10,Nc1ccc2nc3c(=O)[nH]c(=S)[nH]c3nc2c1,28.7% (active)
11,CCN(CC)CCCNc1ccc2ncn3c4ccc(O)cc4c(=O)c1c23,-1.43%
12,COc1ccc(OCC(=O)OCCNC(=O)c2cccnc2)cc1,5.53%
13,Cc1ccc(NC(=O)O/N=C/c2ccc(F)cc2)cc1,8.78%
14,C/C(=N\Nc1ccc([N+](=O)[O-])cc1[N+](=O)[O-])c1cccnc1,17% (active)
15,COc1cc(N2CCCC2)c(OC)cc1/C=C(/C#N)c1cccc(Br)c1,8.22%
16,COc1ccc(-c2ccc(C3C(C#N)=C(N)Oc4n[nH]c(C)c43)o2)cc1 (stereo unspecified),53.6% (active)
17,CCN(CC)c1ccc2cc(S(=O)(=O)c3ccc(C)cc3)c(=O)oc2c1,32.5% (active)
18,COc1cccc(CNC(=O)CN(C)S(=O)(=O)c2cnc[nH]2)c1,151% (active)
19,C=CCNC(=O)c1cccc2c1C(=O)c1ccc(N3CCCC3)cc1S2(=O)=O,6.98%
20,CCOc1ccc(C(=O)NCC(=O)Nc2ncccc2C)cc1OCC,16.6% (active)
21,CCC(CC)c1nc(C#N)c(NC(C)c2ccccc2)o1 (stereo unspecified),3.34%
22,Cc1[nH]nc2c1C(c1cc(Br)cs1)C(C#N)=C(N)O2 (stereo unspecified),1.18%
23,COc1ccc(Cn2nnc3ccccc32)cc1,8.45%
24,CC1=CC=CN2CC(O)CN=C12 (stereo unspecified),25.4% (active)

row,Structure (SMILES),activation
1,O=C(O)c1ncc(-c2ccccc2)cn1,128% (active)
2,CCN(CC)c1ccc2cc(-c3nc4ccccc4n3C)c(=O)oc2c1,6.19%
3,CCOC(=O)C(C)(C)Sc1nc2c(cnn2-c2ccc(Cl)cc2)c(=O)[nH]1,185% (active)
4,Cn1c(CCNC(=O)c2ccco2)nc2ccccc21,919% (active)
5,CC(C)CSC1=NSC2=NC(=O)/C(=C\c3coc4ccccc4c3=O)C(=N)N12,45.1% (active)
6,CC(=O)Nc1ccc(SCC(=O)NNC(=O)CN(C)S(=O)(=O)c2ccc(C)cc2)cc1,98% (active)
7,Cc1cc(C(=O)NNC(=S)NCc2ccccc2)cs1,7.2%
8,NC(=O)[C@@H]1CCCNc2c(I)cc([N+](=O)[O-])cc2C(=O)N[C@@H](CCC(=O)O)C(=O)N[C@@H](CO)C(=O)N1,6.37%
9,O=c1ccc2cc3c4c(c2o1)CCCN4CCC3,33.6% (active)
10,Cc1ccc(/C=C/C(=O)Nc2cccc3cccnc23)o1,20.6% (active)
11,COc1ccccc1C(=O)Nc1nnn(C)n1,10%
12,Cc1cccc(CSc2ccc(-c3ccco3)nn2)c1,-0.44%
13,COc1ccc(-n2c(O)c(/C=N/NS(=O)(=O)c3cc(C)ccc3C)c3ccccc3c2=O)cc1OC,10.9%
14,Cc1ccc(/C=C2/NC(=O)N(Cc3ccccc3)C2=O)s1,2.28%
15,CCOc1ccc(NC(=O)COC(=O)CCN2C(=O)C3CC=CCC3C2=O)cc1OCC (stereo unspecified),8.79%
16,CN(C)NC(=O)c1ccc([N+](=O)[O-])s1,31.3% (active)
17,CCN1CCc2c(sc(NC(=O)c3ccc(S(=O)(=O)N(C)c4ccccc4)cc3)c2C(=O)NC)C1,10.6%
18,CCN(CC)c1ccc(/C=C(\C#N)C(=O)c2ccc(Br)cc2)cc1,3.52%
19,CCC(=Cc1ccccc1OC)c1ccncc1,17.2% (active)
20,CC/C(=C/c1sc2ccccc2[n+]1CC)SC,2.73%
21,CC(C)(C)C(=O)/C=c1\s/c(=C\c2ccc(-c3ccc([N+](=O)[O-])cc3)o2)c(=O)n1CC(=O)NC(N)=O,46.3% (active)
22,CN1CC=C2C(C#N)=C(N)C(C#N)(C#N)C(Cc3ccccc3)C2C1 (stereo unspecified),12.3% (active)
23,COc1ccc2noc3c2c1C(=O)c1ccccc1-3,3.9%
24,O=C(NCc1ccco1)c1cc(-c2cccc(Cl)c2)on1,4.34%

row,Structure (SMILES),activation
1,CC(C)(C)OC(=O)N1CC=C2C(C#N)=C(N)C(C#N)(C#N)C(c3cccs3)C2C1 (stereo unspecified),8.81%
2,CCc1nc(Nc2ccc(O)cc2)c2oc3ccccc3c2n1,56.6% (active)
3,COc1cccc(/C(O)=C/c2nc3ccc(C(=O)NCCc4ccc(Cl)cc4)cc3[nH]c2=O)c1,6.19%
4,CCN(CC)c1ccc2cc(C(=O)Nc3ccccn3)c(=O)oc2c1,7.83%
5,O=C(O)CSc1ncnc2scc(-c3ccc(Br)cc3)c12,11.7% (active)
6,Brc1ccc(-c2cn3nc4c(nc3n2)CCCC4)cc1,22.8% (active)
7,Cc1ccc(C(=O)NN2C(=O)/C(=C/c3cn(C)c4ccccc34)SC2=S)cc1,19.4% (active)
8,Cc1ccc2c(c1)CCCN2CC(=O)N(C)c1c(N)n(Cc2ccccc2)c(=O)[nH]c1=O,1.27%
9,O=C(O)CCC(=O)Nc1cc(C(F)(F)F)cc(C(F)(F)F)c1,30.5% (active)
10,CCCCC1OC23CCCCC2C(C#N)(C(=N)O3)C1(C#N)C#N (stereo unspecified),10.2%
11,COc1ccc(/C=C2\CC/C(=C\c3ccc(OC)cc3OC)C2=O)c(OC)c1,50.4% (active)
12,COc1ccc(/C=c2\s/c(=C/C(=O)c3ccc(C)cc3)[nH]c2=O)cc1OC,1.66%
13,CCNc1cccc2c1C(=O)N(C)C2=O,1.44%
14,O=C(C1=C[C@@H](c2ccc(Br)cc2)C[C@@H](OCc2ccc(CO)cc2)O1)N1CCN(Cc2ccc3c(c2)OCO3)CC1,4.22%
15,Brc1ccc(C2=CC(c3cccs3)n3ncnc3N2)cc1 (stereo unspecified),8.78%
16,COc1ccc(NC(=O)Nc2cccnc2)c(OC)c1,5.8%
17,CCCCNC(=O)COC(=O)c1c2c(nc3ccccc13)/C(=C\c1cccs1)CC2,6.15%
18,CC(=O)Nc1ccc(S(=O)(=O)Nc2nc3ccccc3nc2Nc2ccc(N)cc2)cc1,5.97%
19,CN1C(=CC=C2C=C(I)C(=O)C(I)=C2)C(C)(C)c2ccccc21,4.78%
20,c1ccc(CCC2=NCCn3cccc32)cc1,15.8% (active)
21,O=C(N/N=C/c1ccc2c(c1)OCO2)/C(=C/c1ccc2c(c1)OCO2)NC(=O)c1ccccc1,11.7% (active)
22,COc1ccc(NC(=O)c2cc(C)on2)cc1OC,6.63%
23,Cc1cc(=O)oc2cc(OCC(=O)OCC(=O)NC(C)C)ccc12,14.7% (active)
24,CS(=O)(=O)N(CC(=O)NCCSCc1ccccc1)c1ccccc1,7.88%

row,Structure (SMILES),activation
1,O=C(O)CCCN1C(=O)/C(=C/c2cn(-c3ccccc3)nc2-c2cccs2)SC1=S,150% (active)
2,CN(Cc1ccccc1)C(=O)c1cccc(N2C(=O)NC3CC2(C)Oc2ccccc23)c1 (stereo unspecified),54% (active)
3,COc1ccc(/C=C2\Oc3cc(OCC(=O)N4CCC[C@H]4CO)ccc3C2=O)c(OC)c1,13.8% (active)
4,CC(C)CC1=NN2C(=N)/C(=C\c3coc4ccccc4c3=O)C(=O)N=C2S1,13.7% (active)
5,CC(=O)C1=C(O)CCCC1=NCc1nc2ccccc2[nH]1,2.38%
6,N#Cc1c(N)oc(-c2ccccc2)c1-c1ccccc1,23.9% (active)
7,COc1ccc(N2C(=O)C3C(C2=O)C(C(=O)c2ccc(Cl)cc2)N2CCCC32)cc1 (stereo unspecified),8.37%
8,CCOC(=O)/C(=C\C=C1/Sc2ccccc2N1CC)C(C)=O,20% (active)
9,CC1CC1c1ccc(/C=C(\C#N)C(=O)Nc2cccc(Cl)c2Cl)o1 (stereo unspecified),22.5% (active)
10,CCCN(CCC)CC(O)Cn1cc(/C=C/C(=O)c2cccs2)c2ccccc21 (stereo unspecified),11.6%
11,O=C(Nc1ccc(Br)cc1)c1ccc(Br)c(S(=O)(=O)Nc2cccnc2)c1,22.2% (active)
12,CCCN1C(=O)S/C(=C\c2ccc(N3CCOCC3)o2)C1=O,1.26%
13,COc1cccc(S(=O)(=O)Nc2cccc(C(=O)N3CCCCCC3)c2)c1,-0.51%
14,Cc1ccc(N=C2NC(=O)/C(=C/c3cn(C)c4ccccc34)S2)cc1C,6.33%
15,CN1C(=O)NC(c2ccccc2[N+](=O)[O-])C2=C1CCCC2=O (stereo unspecified),14.6% (active)
16,COc1ccc(/C=N/NC(=O)c2cc(OC)c(OC)c(OC)c2)cc1CN1CCc2cc(OC)c(OC)cc2C1C (stereo unspecified),28.3% (active)
17,Cc1ccc(N2C(=O)c3cccc4c(N)ccc(c34)C2=O)c2cccnc12,9.53%
18,Cc1c(Br)c(C(=O)N2CCc3ccccc32)nn1C,3.1%
19,CC1=CC(=C(C#N)C#N)C=C(C)N1Cc1ccc(Cl)cc1,52.2% (active)
20,CCCN1C(=O)c2ccccc2NC1c1ccc(O)c(OCC)c1 (stereo unspecified),14.5% (active)
21,CC(Sc1nc2ncc(Cl)cc2[nH]1)C(=O)Nc1ccc(C(N)=O)cc1 (stereo unspecified),1.26%
22,Cc1c2ccccc2nc2c(F)c(NCCO)c(F)c(F)c12,159% (active)
23,Cc1cc(-c2ccccc2C(=O)NC2CCCCC2)on1,6.39%
24,CN(Cc1ccccc1)C(=O)c1[nH]cnc1C(=O)NCc1ccccc1,59.9% (active)
